Activity calls are given as the source filed them. No cut-off for these calls is given here.
biological target: T1, Fatty-acid amide hydrolase 1 (Homo sapiens) (UniProt O00519); assay: Ratio of Kinact to Ki for histidine6-tagged human FAAH
T1 sequence (whole entry): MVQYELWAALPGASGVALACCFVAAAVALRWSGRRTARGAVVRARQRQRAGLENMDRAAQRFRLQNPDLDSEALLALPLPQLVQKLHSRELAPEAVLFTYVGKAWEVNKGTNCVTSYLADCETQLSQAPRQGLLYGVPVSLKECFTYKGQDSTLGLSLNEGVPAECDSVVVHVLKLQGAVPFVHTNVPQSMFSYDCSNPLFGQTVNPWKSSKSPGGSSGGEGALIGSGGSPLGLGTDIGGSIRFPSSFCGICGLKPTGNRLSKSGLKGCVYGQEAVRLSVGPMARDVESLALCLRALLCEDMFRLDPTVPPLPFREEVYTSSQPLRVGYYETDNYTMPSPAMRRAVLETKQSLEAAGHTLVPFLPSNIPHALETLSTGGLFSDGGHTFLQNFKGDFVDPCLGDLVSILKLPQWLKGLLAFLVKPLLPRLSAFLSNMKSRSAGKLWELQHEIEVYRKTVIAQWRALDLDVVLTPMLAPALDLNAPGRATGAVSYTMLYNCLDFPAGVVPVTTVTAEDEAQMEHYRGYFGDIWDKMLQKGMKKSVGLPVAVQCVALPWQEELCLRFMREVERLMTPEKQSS
Method in brief: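 Human FAAH construct: aa 32–579, N-terminal transmembrane-deleted, N-terminal His6 tag, expressed in E. coli and purified to >95% by SDS–PAGE. Potency measured as kinact/Ki in a GDH-coupled FAAH assay in 384-well format. kobs was plotted against [I]; kinact/Ki came from the slope kinact/[Ki(1+[S]/Km)].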

| Compound | Ratio |
| --- | --- |
| Cc1c(CN2CCN(C(=O)Nc3ccc(Oc4cccnc4)nc3)CC2)sc2ccccc12 | < 10 M⁻¹ s⁻¹ |
| Cc1ccc2sc(CN3CCN(C(=O)Nc4ccc(C)nc4)CC3)c(C)c2c1 | 1170 M⁻¹ s⁻¹ |
| Cc1ccc(NC(=O)N2CCN(Cc3sc4ccc(F)cc4c3C)CC2)cn1 | 1870 M⁻¹ s⁻¹ |
| Cc1ccc(NC(=O)N2CCN(Cc3sc4ccccc4c3C)CC2)cn1 | 44 M⁻¹ s⁻¹ |
| Cc1c(CN2CCN(C(=O)Nc3cccnc3)CC2)sc2cccc(F)c12 | 3320 M⁻¹ s⁻¹ |
| Cc1c(CN2CCN(C(=O)Nc3cccnc3)CC2)sc2ccc(F)cc12 | 3130 M⁻¹ s⁻¹ |
| Cc1ccc2sc(CC3CCN(C(=O)Nc4cccnc4)CC3)c(C)c2c1 | 3020 M⁻¹ s⁻¹ |
| Cc1c(C(O)C2CCN(C(=O)Nc3cccnc3)CC2)sc2ccccc12 (racemic) | 200 M⁻¹ s⁻¹ |
| CCc1c(CN2CCN(C(=O)Nc3cccnc3)CC2)sc2ccc(F)cc12 | 1810 M⁻¹ s⁻¹ |
| Cc1ccc(NC(=O)N2CCN(Cc3sc4cccc(F)c4c3C)CC2)cn1 | 1980 M⁻¹ s⁻¹ |
| Cc1c(CN2CCN(C(=O)Nc3ccc(-c4ccccc4)nc3)CC2)sc2ccccc12 | < 10 M⁻¹ s⁻¹ |
| Cc1c(CC2CCN(C(=O)Nc3cccnc3)CC2)sc2cccc(F)c12 | 4150 M⁻¹ s⁻¹ |
| Cc1noc(NC(=O)N2CCN(Cc3sc4ccccc4c3C)CC2)c1C | 1560 M⁻¹ s⁻¹ |
| Cc1c(CN2CCN(C(=O)Nc3ccccn3)CC2)sc2ccccc12 | 1000 M⁻¹ s⁻¹ |
| Cc1cnc(NC(=O)N2CCN(Cc3sc4ccccc4c3C)CC2)s1 | < 10 M⁻¹ s⁻¹ |
| Cc1c(CN2CCN(C(=O)Nc3cccnc3)CC2)sc2ccc(Cl)cc12 | 2820 M⁻¹ s⁻¹ |
| Cc1c(C(C)C2CCN(C(=O)Nc3cccnc3)CC2)sc2ccccc12 (racemic) | 114 M⁻¹ s⁻¹ |
| O=C(Nc1cccnc1)N1CCN(Cc2cc3ccccc3s2)CC1 | 695 M⁻¹ s⁻¹ |
| CCc1c(CN2CCN(C(=O)Nc3cccnc3)CC2)sc2ccccc12 | 1400 M⁻¹ s⁻¹ |
| Cc1c(CN2CCN(C(=O)Nc3cccnc3)CC2)sc2ccc(C(F)(F)F)cc12 | 1390 M⁻¹ s⁻¹ |
| C=C(c1sc2ccccc2c1C)C1CCN(C(=O)Nc2cccnc2)CC1 | 5440 M⁻¹ s⁻¹ |
| Cc1c(C(C)C2CCN(C(=O)Nc3cccnc3)CC2)sc2ccccc12 (stereo in doubt; 17-E2) | 617 M⁻¹ s⁻¹ |
| Cc1ccc2c(Cl)c(CN3CCN(C(=O)Nc4ccc(C)nc4)CC3)sc2c1 | 73 M⁻¹ s⁻¹ |
| COc1ccc2c(C)c(CN3CCN(C(=O)Nc4cccnc4)CC3)sc2c1 | 73 M⁻¹ s⁻¹ |
| Cc1c(CN2CCN(C(=O)NCc3ccccc3)CC2)sc2ccccc12 | < 10 M⁻¹ s⁻¹ |
| COc1ccc2sc(CN3CCN(C(=O)Nc4cccnc4)CC3)c(C)c2c1 | 1380 M⁻¹ s⁻¹ |

biological target: T2, Fatty-acid amide hydrolase 1 (Rattus norvegicus) (UniProt P97612); assay: Ratio of Kinact to Ki for histidine6-tagged rat FAAH
T2 sequence (whole entry): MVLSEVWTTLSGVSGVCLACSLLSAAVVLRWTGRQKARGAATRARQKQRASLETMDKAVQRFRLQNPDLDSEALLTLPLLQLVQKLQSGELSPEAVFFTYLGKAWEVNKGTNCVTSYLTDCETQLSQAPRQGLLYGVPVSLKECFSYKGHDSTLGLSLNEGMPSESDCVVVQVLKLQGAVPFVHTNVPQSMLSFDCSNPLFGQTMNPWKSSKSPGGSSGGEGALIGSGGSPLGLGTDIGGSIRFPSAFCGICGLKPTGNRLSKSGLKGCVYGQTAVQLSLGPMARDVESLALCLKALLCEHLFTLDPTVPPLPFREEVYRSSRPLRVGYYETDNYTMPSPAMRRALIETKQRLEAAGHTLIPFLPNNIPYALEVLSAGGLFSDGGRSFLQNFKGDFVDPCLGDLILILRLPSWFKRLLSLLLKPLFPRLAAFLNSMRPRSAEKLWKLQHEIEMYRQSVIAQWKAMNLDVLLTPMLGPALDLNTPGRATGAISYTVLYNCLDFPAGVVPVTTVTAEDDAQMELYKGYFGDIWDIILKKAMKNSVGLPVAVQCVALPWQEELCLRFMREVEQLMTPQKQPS
Method in brief: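 Rat FAAH construct: aa 30–579, N-terminal transmembrane-deleted, N-terminal His6 tag, E. coli-expressed and purified to >95% purity. Activity read by a GDH-coupled enzyme assay in 384-well plates. Second-order kinact/Ki was derived from the linear slope of kobs versus [I], correcting with (1+[S]/Km).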

| Compound | Ratio |
| --- | --- |
| Cc1c(CN2CCN(C(=O)Nc3ccc(Oc4cccnc4)nc3)CC2)sc2ccccc12 | < 10 M⁻¹ s⁻¹ |
| Cc1ccc2sc(CN3CCN(C(=O)Nc4ccc(C)nc4)CC3)c(C)c2c1 | 183 M⁻¹ s⁻¹ |
| Cc1ccc(NC(=O)N2CCN(Cc3sc4ccc(F)cc4c3C)CC2)cn1 | 260 M⁻¹ s⁻¹ |
| Cc1ccc(NC(=O)N2CCN(Cc3sc4ccccc4c3C)CC2)cn1 | 390 M⁻¹ s⁻¹ |
| Cc1c(CN2CCN(C(=O)Nc3cccnc3)CC2)sc2cccc(F)c12 | 1200 M⁻¹ s⁻¹ |
| Cc1c(CN2CCN(C(=O)Nc3cccnc3)CC2)sc2ccc(F)cc12 | 779 M⁻¹ s⁻¹ |
| Cc1ccc2sc(CC3CCN(C(=O)Nc4cccnc4)CC3)c(C)c2c1 | 482 M⁻¹ s⁻¹ |
| Cc1c(C(O)C2CCN(C(=O)Nc3cccnc3)CC2)sc2ccccc12 (racemic) | 79 M⁻¹ s⁻¹ |
| CCc1c(CN2CCN(C(=O)Nc3cccnc3)CC2)sc2ccc(F)cc12 | 617 M⁻¹ s⁻¹ |
| Cc1ccc(NC(=O)N2CCN(Cc3sc4cccc(F)c4c3C)CC2)cn1 | 758 M⁻¹ s⁻¹ |
| Cc1c(CN2CCN(C(=O)Nc3ccc(-c4ccccc4)nc3)CC2)sc2ccccc12 | 1220 M⁻¹ s⁻¹ |
| Cc1c(CC2CCN(C(=O)Nc3cccnc3)CC2)sc2cccc(F)c12 | 1550 M⁻¹ s⁻¹ |
| Cc1noc(NC(=O)N2CCN(Cc3sc4ccccc4c3C)CC2)c1C | 1430 M⁻¹ s⁻¹ |
| Cc1c(CN2CCN(C(=O)Nc3ccccn3)CC2)sc2ccccc12 | 635 M⁻¹ s⁻¹ |
| Cc1cnc(NC(=O)N2CCN(Cc3sc4ccccc4c3C)CC2)s1 | < 10 M⁻¹ s⁻¹ |
| Cc1c(CN2CCN(C(=O)Nc3cccnc3)CC2)sc2ccc(Cl)cc12 | 1130 M⁻¹ s⁻¹ |
| Cc1c(C(C)C2CCN(C(=O)Nc3cccnc3)CC2)sc2ccccc12 (racemic) | 48 M⁻¹ s⁻¹ |
| O=C(Nc1cccnc1)N1CCN(Cc2cc3ccccc3s2)CC1 | 174 M⁻¹ s⁻¹ |
| CCc1c(CN2CCN(C(=O)Nc3cccnc3)CC2)sc2ccccc12 | 774 M⁻¹ s⁻¹ |
| Cc1c(CN2CCN(C(=O)Nc3cccnc3)CC2)sc2ccc(C(F)(F)F)cc12 | 219 M⁻¹ s⁻¹ |
| C=C(c1sc2ccccc2c1C)C1CCN(C(=O)Nc2cccnc2)CC1 | 991 M⁻¹ s⁻¹ |
| Cc1c(C(C)C2CCN(C(=O)Nc3cccnc3)CC2)sc2ccccc12 (stereo in doubt; 17-E2) | 110 M⁻¹ s⁻¹ |
| Cc1ccc2c(Cl)c(CN3CCN(C(=O)Nc4ccc(C)nc4)CC3)sc2c1 | 14 M⁻¹ s⁻¹ |
| COc1ccc2c(C)c(CN3CCN(C(=O)Nc4cccnc4)CC3)sc2c1 | 113 M⁻¹ s⁻¹ |
| Cc1c(CN2CCN(C(=O)NCc3ccccc3)CC2)sc2ccccc12 | < 10 M⁻¹ s⁻¹ |
| COc1ccc2sc(CN3CCN(C(=O)Nc4cccnc4)CC3)c(C)c2c1 | 500 M⁻¹ s⁻¹ |

biological target: T3, Fatty-acid amide hydrolase 1 (Mus musculus) (UniProt O08914); assay: Inhibition of histidine6-tagged FAAH from mouse liver proteomes at 10 to 100 uM
T3 sequence (whole entry): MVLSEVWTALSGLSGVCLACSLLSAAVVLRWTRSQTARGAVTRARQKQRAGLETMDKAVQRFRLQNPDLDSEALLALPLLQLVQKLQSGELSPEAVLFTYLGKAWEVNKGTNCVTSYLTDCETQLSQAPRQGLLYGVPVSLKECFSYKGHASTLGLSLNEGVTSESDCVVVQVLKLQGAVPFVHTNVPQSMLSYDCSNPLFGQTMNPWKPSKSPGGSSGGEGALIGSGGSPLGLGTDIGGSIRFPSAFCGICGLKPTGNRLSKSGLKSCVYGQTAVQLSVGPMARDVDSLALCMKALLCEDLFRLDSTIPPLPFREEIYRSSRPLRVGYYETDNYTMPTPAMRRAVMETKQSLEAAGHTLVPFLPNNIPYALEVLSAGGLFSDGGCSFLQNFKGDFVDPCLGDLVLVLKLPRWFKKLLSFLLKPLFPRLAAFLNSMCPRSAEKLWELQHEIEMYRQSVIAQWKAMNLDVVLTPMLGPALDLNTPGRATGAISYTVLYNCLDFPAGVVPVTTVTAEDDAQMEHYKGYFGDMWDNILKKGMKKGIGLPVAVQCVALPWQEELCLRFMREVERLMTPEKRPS
Method in brief: (§1)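 Competitive activity-based protein profiling with FP probe labeling of serine hydrolases. Proteomes used: soluble mouse liver, mouse kidney, human liver and human heart, plus human brain membrane. Compounds tested at 100 μM, reference at 10 and 100 μM. Inhibited bands were read by gel; FAAH and off-target labeling were judged by band loss.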

| Compound | inhibition |
| --- | --- |
| Cc1ccc(NC(=O)N2CCN(Cc3sc4ccccc4c3C)CC2)cn1 | Active |
| NC(=O)c1cccc(-c2cccc(OC(=O)NC3CCCCC3)c2)c1 | Active |

biological target: T1, Fatty-acid amide hydrolase 1 (Homo sapiens); assay: Inhibition of histidine6-tagged FAAH from human liver proteomes at 10 to 100 uM; method in brief: as §1

| Compound | inhibition |
| --- | --- |
| Cc1ccc(NC(=O)N2CCN(Cc3sc4ccccc4c3C)CC2)cn1 | Active |
| NC(=O)c1cccc(-c2cccc(OC(=O)NC3CCCCC3)c2)c1 | Active |

biological target: T1, Fatty-acid amide hydrolase 1 (Homo sapiens); assay: Inhibition of histidine6-tagged FAAH from human heart proteomes at 10 to 100 uM; method in brief: as §1

| Compound | inhibition |
| --- | --- |
| Cc1ccc(NC(=O)N2CCN(Cc3sc4ccccc4c3C)CC2)cn1 | Active |
| NC(=O)c1cccc(-c2cccc(OC(=O)NC3CCCCC3)c2)c1 | Active |

biological target: T1, Fatty-acid amide hydrolase 1 (Homo sapiens); assay: Inhibition of histidine6-tagged FAAH from human brain proteomes at 10 to 100 uM; method in brief: as §1

| Compound | inhibition |
| --- | --- |
| Cc1ccc(NC(=O)N2CCN(Cc3sc4ccccc4c3C)CC2)cn1 | Active |
| NC(=O)c1cccc(-c2cccc(OC(=O)NC3CCCCC3)c2)c1 | Active |

biological target: T3, Fatty-acid amide hydrolase 1 (Mus musculus); assay: Inhibition of histidine6-tagged FAAH from mouse kidney proteomes at 10 to 100 uM; type: tissue-based; method in brief: as §1

| Compound | inhibition |
| --- | --- |
| Cc1ccc(NC(=O)N2CCN(Cc3sc4ccccc4c3C)CC2)cn1 | Active |
| NC(=O)c1cccc(-c2cccc(OC(=O)NC3CCCCC3)c2)c1 | Active |
